Reference: ChEMBL document CHEMBL1287780, “Discovery of 1H-benzo[d][1,2,3]triazol-1-yl 3,4,5-trimethoxybenzoate as a potential antiproliferative agent by inhibiting histone deacetylase” (Bioorg Med Chem, 2010)

Tests used:
[1] = tested on: KB; experiment: Antiproliferative activity against human KB cells after 72 hrs by methylene blue staining; assay type: functional, cell-based
Summary of the method: (§1)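 Log-phase cells kept in RPMI-1640 with 5% fetal bovine serum, seeded at 5000 cells/mL/well, then exposed to a range of drug concentrations for 72 h. Growth read by methylene blue dye assay. IC50, the concentration giving 50% growth inhibition relative to untreated control, derived graphically. Doxorubicin served as positive control.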

[2] = tested on: NCI-H460; experiment: Antiproliferative activity against human H460 cells after 72 hrs by methylene blue staining; assay type: functional, cell-based; conditions: NCI-H460, 72 h; summary of the method: as §1
[3] = tested on: MKN-45; experiment: Antiproliferative activity against human MKN45 cells after 72 hrs by methylene blue staining; assay type: functional, cell-based; conditions: MKN-45, 72 h; summary of the method: as §1
[4] = target: Histone deacetylase; experiment: Inhibition of human HDAC after 30 mins; assay type: protein assay

| SMILES | IC50 [1] | IC50 [2] | IC50 [3] | IC50 [4] |
| --- | --- | --- | --- | --- |
| COc1cccc2c1C(=O)c1c(O)c3c(c(O)c1C2=O)C[C@@](O)(C(=O)CO)C[C@@H]3O[C@H]1C[C@H](N)[C@H](O)[C@H](C)O1 [DOXORUBICIN] | 0.23 nM | 0.38 nM | – | – |
| O=C(c1ccc(O)cc1)n1nnc2ccccc21 | 577 nM | 662 nM | 385 nM | – |
| COc1ccc(C(=O)On2nnc3ccccc32)cc1 | 43 nM | 52 nM | 39 nM | 73100 nM |
| O=C(On1nnc2ccccc21)c1ccccc1 | 104 nM | 195 nM | 97 nM | – |
| O=C(c1cc(O)c(O)c(O)c1)n1nnc2ccccc21 | 392 nM | 332 nM | 334 nM | – |
| O=C(On1nnc2ccccc21)c1cc(O)c(O)c(O)c1 | 18 nM | 41 nM | 17 nM | > 100000 nM |
| O=C(c1cc(O)cc(O)c1)n1nnc2ccccc21 | 575 nM | 559 nM | 521 nM | – |
| COc1cc(OC)cc(C(=O)On2nnc3ccc(OC)cc32)c1 | 35 nM | 80 nM | 36 nM | 87500 nM |
| COc1ccc(C(=O)n2nnc3ccccc32)cc1 | 501 nM | 662 nM | 500 nM | – |
| COc1cc(OC)cc(C(=O)n2nnc3ccccc32)c1 | 434 nM | 491 nM | 419 nM | – |
| O=C(On1nnc2ccccc21)c1cc(O)cc(O)c1 | 67 nM | 52 nM | 28 nM | – |
| COc1ccc2nnn(OC(=O)c3cc(OC)c(OC)c(OC)c3)c2c1 | 11 nM | 23 nM | 8 nM | 58100 nM |
| COc1ccc2nnn(OC(=O)c3ccccc3)c2c1 | 209 nM | 295 nM | 206 nM | – |
| COc1cc(C(=O)On2nnc3ccccc32)cc(OC)c1OC | 1.2 nM | 2.4 nM | 1.5 nM | 9400 nM |
| COc1cc(OC)cc(C(=O)On2nnc3ccccc32)c1 | 37 nM | 42 nM | 30 nM | 61100 nM |
| COc1ccc2nnn(OC(=O)c3cc(O)cc(O)c3)c2c1 | 153 nM | 195 nM | 93 nM | – |
| COc1ccc2nnn(OC(=O)c3cc(O)c(O)c(O)c3)c2c1 | 81 nM | 117 nM | 36 nM | – |
| COc1ccc2nnn(OC(=O)c3ccc(O)cc3)c2c1 | 149 nM | 216 nM | 184 nM | – |
| COc1ccc(C(=O)On2nnc3ccc(OC)cc32)cc1 | 97 nM | 95 nM | 93 nM | – |
| COc1cc(C(=O)n2nnc3ccccc32)cc(OC)c1OC | 291 nM | 480 nM | 275 nM | – |
| O=C(c1ccccc1)n1nnc2ccccc21 | 666 nM | 750 nM | 668 nM | – |
| O=C(On1nnc2ccccc21)c1ccc(O)cc1 | 88 nM | 98 nM | 49 nM | – |
